From ChEMBL document CHEMBL1154533, “Syntheses and evaluation of glucosyl aryl thiosemicarbazide and glucosyl thiosemicarbazone derivatives as antioxidant and anti-dyslipidemic agents” (2009) come the findings set out here.

Assay type in all cases: functional
What all share (design): scale not given: the % may be the effect or the level left

Assay [1] has as its system Rattus norvegicus. Description: Antidyslipidemic activity against triton-induced hyperlipidemia in Charles Foster rat assessed as reduction in total cholesterol level at 100 mg/kg, po after 18 hrs relative to control. Summed up:
(§1)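 Adult male Charles Foster rats (200 […] 225 g), six per group. Triton WR-1339 at 400 mg/Kg ip induced hyperlipidemia. Test compound was given at 100 mg/Kg po, suspended in 0.2% w/v gum acacia in water, at the same time as triton; vehicle controls were included. After 18 h, retro-orbital blood was taken into EDTA and plasma obtained (2500 g, 4 °C, 10 min). Plasma was diluted 1:3 in saline and TC, PL and Tg measured by standard methods. Reported as mean […] SD; Student's t-test.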

Assay [2] has as its system Rattus norvegicus. Description: Antidyslipidemic activity against triton-induced hyperlipidemia in Charles Foster rat assessed as reduction in phospholipid level at 100 mg/kg, po after 18 hrs relative to control. The essentials:
as §1

Assay [3] concerns Rattus norvegicus. The assay is described as follows: Antidyslipidemic activity against triton-induced hyperlipidemia in Charles Foster rat assessed as reduction in triglyceride level at 100 mg/kg, po after 18 hrs relative to control. Summed up: as §1
Assay [4] concerns Rattus norvegicus. The assay is described as follows: Decrease in triton-induced increase in protein level in Charles Foster rat hyperlipidemia model at 100 mg/kg, po after 18 hrs relative to control.
For assay [5], the system named is Rattus norvegicus. The assay is described as follows: Antidyslipidemic activity against triton-induced inhibition of post heparin lipolytic activity in Charles Foster rat hyperlipidemia model assessed as formation of free fatty acid per mL of plasma at 100 mg/kg, po after 18 hrs relative to control. Summed up:
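Triton WR-1339 rat model (400 mg/Kg ip; compound 100 mg/Kg po in gum acacia, given with triton; six rats per group). Post-heparin lipolytic activity was measured in plasma collected at 18 h. Expressed as nmol free fatty acid formed/h/mL plasma; mean ± SD.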

The nature of assay [6]: Antioxidant activity assessed as reduction in generation of superoxide radicals at 100 ug/mL measured as formazone formation by spectrophotometry relative to control. The essentials: (§2)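 Superoxide was generated enzymatically with xanthine ([…]), xanthine oxidase (0.04 U) and nitroblue tetrazolium (320 μM) in 100 mM phosphate buffer, pH 8.2, with or without compound. Incubated 30 min at 37 °C, then stopped with glacial acetic acid. Formazone was quantified spectrophotometrically (nmol/min). Mean ± SD of six; Student's t-test.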

A short description of assay [7]: Antioxidant activity assessed as reduction in generation of superoxide radicals at 200 ug/mL measured as formazone formation by spectrophotometry relative to control. The essentials:
as §2

A short description of assay [8]: Antioxidant activity assessed as reduction in generation of hydroxyl radicals at 100 ug/mL measured as malondialdehyde formation by spectrophotometry relative to control.
Assay [9] is described as follows: Antioxidant activity assessed as reduction in generation of hydroxyl radicals at 200 ug/mL measured as malondialdehyde formation by spectrophotometry relative to control.
The nature of assay [10]: Antioxidant activity assessed as reduction in lipid peroxidation in microsomes at 100 ug/mL measured as malondialdehyde formation by spectrophotometry relative to control. The note with it: Microsome.
Assay [11] in a line: Antioxidant activity assessed as reduction in lipid peroxidation in microsomes at 200 ug/mL measured as malondialdehyde formation by spectrophotometry relative to control. The note with it: Microsome.

Consider `CC(=O)OC[C@H]1O[C@@H](NC(=S)N/N=C/c2ccc([N+](=O)[O-])s2)[C@H](OC(C)=O)[C@@H](OC(C)=O)[C@@H]1OC(C)=O`, for which the Activity stood at 13% in the assay with Rattus norvegicus [1]; 16% with Rattus norvegicus [2]; 14% with Rattus norvegicus [3]; 19% in the assay with Rattus norvegicus [4]; 14% in the assay with Rattus norvegicus [5]; 20% in assay [6]. The Activity in assay [7] stood at 34%; in assay [8] it was 20%; in assay [9], 37%; in assay [10] it was 11%; in assay [11], 23%.
For `CC(=O)OC[C@H]1O[C@@H](NC(=S)NNc2ccc(F)cc2)[C@H](OC(C)=O)[C@@H](OC(C)=O)[C@@H]1OC(C)=O`, the Activity with Rattus norvegicus [1] came to 13%; in the assay with Rattus norvegicus [2], 14%; in the assay on Rattus norvegicus [3], 9%; with Rattus norvegicus [4], 18%; with Rattus norvegicus [5], 14%; in [6], 15%. The Activity came to 29% in assay [7]; 22% in assay [8]; 36% in [9]; 22% in assay [10]; 34% in [11].
For `COc1ccc(/C=N/NC(=S)N[C@@H]2O[C@H](COC(C)=O)[C@@H](OC(C)=O)[C@H](OC(C)=O)[C@H]2OC(C)=O)cc1`, the Activity with Rattus norvegicus [1] worked out at 17%; with Rattus norvegicus [2], 15%; with Rattus norvegicus [3], 10%; in the assay with Rattus norvegicus [4], 15%; in the assay on Rattus norvegicus [5] it was 8%; in assay [6], 25%. In addition, the Activity was 33% in assay [7]; 20% in [8]; 34% in assay [9]; 26% in assay [10]; 35% in [11].
On to `OC[C@@H](O)[C@@H](O)[C@H](O)[C@H](O)CO`, for which the Activity in assay [8] came to 45%.
As for `COc1ccc(/C(C)=N/NC(=S)N[C@@H]2O[C@H](COC(C)=O)[C@@H](OC(C)=O)[C@H](OC(C)=O)[C@H]2OC(C)=O)cc1OC`, the Activity with Rattus norvegicus [1] turned out to be 19%; with Rattus norvegicus [2] it was 23%; in the assay with Rattus norvegicus [3] it was 22%; in the assay on Rattus norvegicus [4] it was 24%; in the assay on Rattus norvegicus [5], 25%; in assay [6] it was 9%. Also, the Activity was 24% in [7]; 15% in assay [8]; 27% in [9]; 22% in assay [10]; 35% in assay [11].
As to `CC(=O)OC[C@H]1O[C@@H](NC(=S)N/N=C(\C)c2cc(C)ccc2C)[C@H](OC(C)=O)[C@@H](OC(C)=O)[C@@H]1OC(C)=O`, the Activity with Rattus norvegicus [1] was 18%; in the assay on Rattus norvegicus [2] it was 18%; in the assay with Rattus norvegicus [3], 17%; in the assay with Rattus norvegicus [4] it was 12%; in the assay with Rattus norvegicus [5], 10%; in assay [6] it was 20%. In addition, the Activity worked out at 30% in assay [7]; 16% in assay [8]; 29% in [9]; 16% in assay [10]; 26% in assay [11].
With `CC(=O)OC[C@H]1O[C@@H](NC(=S)NNc2ccc(F)cc2F)[C@H](OC(C)=O)[C@@H](OC(C)=O)[C@@H]1OC(C)=O`, the Activity in the assay on Rattus norvegicus [1] came to 24%; in the assay on Rattus norvegicus [2], 25%; with Rattus norvegicus [3], 25%; in the assay with Rattus norvegicus [4], 20%; in the assay with Rattus norvegicus [5], 23%; in [6], 16%. The Activity in [7] is 27%; in [8], 20%; in [9], 35%; in assay [10], 24%; in assay [11], 31%.
In the case of `CC(=O)OC[C@H]1O[C@@H](NC(=S)N/N=C/c2ccc([N+](=O)[O-])cc2)[C@H](OC(C)=O)[C@@H](OC(C)=O)[C@@H]1OC(C)=O`, the Activity in the assay on Rattus norvegicus [1] came out at 19%; in the assay on Rattus norvegicus [2], 14%; in the assay with Rattus norvegicus [3], 11%; in the assay with Rattus norvegicus [4], 22%; with Rattus norvegicus [5], 13%; in assay [6] it was 13%. Further, the Activity in [7] was found to be 23%; in assay [8] it was 17%; in assay [9], 23%; in assay [10] it was 18%; in assay [11], 31%.
With `COc1ccc(NNC(=S)N[C@@H]2O[C@H](COC(C)=O)[C@@H](OC(C)=O)[C@H](OC(C)=O)[C@H]2OC(C)=O)cc1`, the Activity with Rattus norvegicus [1] was 18%; in the assay with Rattus norvegicus [2], 12%; in the assay with Rattus norvegicus [3] it was 10%; in the assay with Rattus norvegicus [4], 18%; with Rattus norvegicus [5], 7%; in assay [6] it was 21%. Moreover, the Activity in [7] is 37%; in assay [8], 15%; in [9], 23%; in [10], 28%; in assay [11], 32%.
Turning to `CC(=O)OC[C@H]1O[C@@H](NC(=S)N/N=C/c2ccc(Cl)cc2)[C@H](OC(C)=O)[C@@H](OC(C)=O)[C@@H]1OC(C)=O`, the Activity in the assay on Rattus norvegicus [1] came to 14%; with Rattus norvegicus [2], 6%; in the assay with Rattus norvegicus [3], 10%; in the assay on Rattus norvegicus [4], 22%; in the assay on Rattus norvegicus [5] it was 12%; in assay [6], 16%. In addition, the Activity in assay [7] is 25%; in assay [8], 13%; in assay [9], 19%; in [10], 23%; in assay [11] it was 33%.
As for `CC(=O)OC[C@H]1O[C@@H](NC(=S)N/N=C/c2cccnc2)[C@H](OC(C)=O)[C@@H](OC(C)=O)[C@@H]1OC(C)=O`, the Activity worked out at 15% in the assay with Rattus norvegicus [1]; 14% in the assay with Rattus norvegicus [2]; 10% in the assay with Rattus norvegicus [3]; 14% with Rattus norvegicus [4]; 9% in the assay on Rattus norvegicus [5]; 16% in assay [6]. The Activity in [7] was 28%; in assay [8], 13%; in [9], 26%; in [10], 18%; in [11], 26%.
Regarding `CC(=O)OC[C@H]1O[C@@H](NC(=S)N/N=C/c2ccncc2)[C@H](OC(C)=O)[C@@H](OC(C)=O)[C@@H]1OC(C)=O`, the Activity with Rattus norvegicus [1] turned out to be 11%; in the assay with Rattus norvegicus [2] it was 11%; in the assay on Rattus norvegicus [3] it was 8%; with Rattus norvegicus [4], 11%; in the assay on Rattus norvegicus [5], 8%; in assay [6] it was 14%. The Activity worked out at 25% in [7]; 11% in [8]; 23% in [9]; 22% in assay [10]; 33% in assay [11].
On to `Oc1ncnc2[nH]ncc12`, for which, in assay [6], the Activity turned out to be 77%.
For the compound `Cc1ccc(C)c(OCCCC(C)(C)C(=O)O)c1` [GEMFIBROZIL], the Activity was found to be 38% in the assay with Rattus norvegicus [1]; 39% in the assay on Rattus norvegicus [2]; 37% in the assay with Rattus norvegicus [3]; 33% with Rattus norvegicus [4]; 34% in the assay with Rattus norvegicus [5].
